Activity calls are given as the source filed them. The rule behind the calls is not given here.
Legend:
[1] = biological target: T1, Heme oxygenase 1 (Mus musculus) (UniProt P14901); assay: Induction of HO1 in mouse RAW264.7 cells at 100 nM after 6 hrs by SDS-PAGE; assay type: cell-based
T1 sequence (whole entry): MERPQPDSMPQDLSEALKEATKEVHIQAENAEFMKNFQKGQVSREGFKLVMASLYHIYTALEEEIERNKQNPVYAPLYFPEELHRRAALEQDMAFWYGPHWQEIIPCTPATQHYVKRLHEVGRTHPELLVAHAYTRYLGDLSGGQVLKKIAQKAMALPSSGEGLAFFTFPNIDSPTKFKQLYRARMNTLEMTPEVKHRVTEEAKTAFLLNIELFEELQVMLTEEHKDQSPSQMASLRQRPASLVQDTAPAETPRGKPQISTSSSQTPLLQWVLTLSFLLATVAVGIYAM
Outline: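 RAW 264.7 cells exposed to compounds at 100 nM for 6 hours. Total cell lysates resolved by SDS-PAGE, immunoblotted with HO-1 antibody, ECL detection.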

[2] = Stability assessed as compound remaining after 24 hrs in presence of in 10% fetal bovine serum; assay type: ADME; conditions: cattle
Outline: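 Compound incubated in RAW 264.7 cell growth medium (RPMI with 10% fetal bovine serum) at 37 °C. Percentage of material remaining followed over time up to 24 h.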

RAW264.7 = assay: Antiinflammatory activity against IFN-gamma-stimulated mouse RAW264.7 cells assessed as nitrite accumulation after 24 hrs by Griess reagent method; assay type: functional, cell-based; conditions: RAW264.7, 24 h
Outline: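 RAW 264.7 cells co-treated with graded compound concentrations and interferon-γ (10 ng/mL) for 24 hours; nitric oxide in supernatants measured by Griess reaction. IC50 averaged over three experiments.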

Liver = assay: Drug level in CD1 mouse liver at 2 umol, ip after 6 hrs by HPLC/MS; assay type: ADME, organism-based; conditions: in vivo
Outline: (§1)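 Female CD-1 mice dosed i.p. with 2 µmol compound in DMSO–cremophor–PBS (1:1:8). Sacrificed 6 hours later; liver, lung, whole blood and plasma collected for compound levels (tissue µmol/kg, blood/plasma µM).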

Mus musculus = assay: Induction of HO1 in CD1 mouse liver at 2 umol, ip after 6 hrs by SDS-PAGE; assay type: functional, organism-based
Outline: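 CD-1 mice, 4 per group, given a single 2 µmol i.p. injection. Livers harvested after 6 h and homogenized. Lysates separated by SDS-PAGE, probed with HO-1 antibodies and developed by ECL.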

[3] = Drug uptake in CD1 mouse plasma at 2 umol, ip after 6 hrs by HPLC/MS; assay type: ADME, organism-based; conditions: read-out: Drug uptake; outline: as §1
[4] = Drug level in CD1 mouse whole blood at 2 umol, ip after 6 hrs by HPLC/MS; assay type: ADME, organism-based; conditions: read-out: Drug uptake; outline: as §1
Lung = assay: Drug level in CD1 mouse lung at 2 umol, ip after 6 hrs by HPLC/MS; assay type: ADME, organism-based; conditions: in vivo; outline: as §1

Compound | Activity [1] | Activity [2] | IC50 (RAW264.7) [µM] | Drug uptake (Liver) [µmol/kg] | Activity (Mus musculus) | concentration at 6 h [3] [µM] | concentration at 6 h [4] [µM] | Drug uptake (Lung) [µmol/kg]
C=C(C)[C@@H]1CC[C@]2(C(=O)O)CC[C@]3(C)[C@H](CC[C@@H]4[C@@]5(C)C=C(C#N)C(=O)C(C)(C)[C@@H]5CC[C@]43C)[C@@H]12 | Active | – | – | – | – | – | – | –
CC1(C)CC[C@]2(C(=O)OC(=O)[C@]34CCC(C)(C)C[C@H]3[C@H]3C(=O)C=C5[C@@]6(C)C=C(C#N)C(=O)C(C)(C)[C@@H]6CC[C@@]5(C)[C@]3(C)CC4)CC[C@]3(C)[C@H](C(=O)C=C4[C@@]5(C)C=C(C#N)C(=O)C(C)(C)[C@@H]5CC[C@]43C)[C@@H]2C1 | Active | Active | 0.0147 | 0.045 | Active | 43 | 52 | 0.031
CC1(C)CC[C@]2(C(=O)O)CC[C@]3(C)[C@H](C(=O)C=C4[C@@]5(C)C=C(C#N)C(=O)C(C)(C)[C@@H]5CC[C@]43C)[C@@H]2C1 [BARDOXOLONE] | Active | – | 0.0283 | 0.041 | – | 2 | 19 | 0.018
C=C(C)[C@@H]1CC[C@]2(C(=O)OC(=O)[C@]34CC[C@@H](C(=C)C)[C@@H]3[C@H]3CC[C@@H]5[C@@]6(C)C=C(C#N)C(=O)C(C)(C)[C@@H]6CC[C@@]5(C)[C@]3(C)CC4)CC[C@]3(C)[C@H](CC[C@@H]4[C@@]5(C)C=C(C#N)C(=O)C(C)(C)[C@@H]5CC[C@]43C)[C@@H]12 [LUPANE ANHYDRIDE] | inactive | – | > 10 | – | – | – | – | –

Source: ChEMBL document CHEMBL1156279, “2-Cyano-3,10-dioxooleana-1,9(11)-dien-28-oic acid anhydride. A novel and highly potent anti-inflammatory and cytoprotective agent” (Bioorg Med Chem Lett, 2010)
